Experimental data of several laboratories.
Compare with care: the assays were run in different laboratories. pEC50, pIC50, pKd, pKi: −log10 of the molar value.
RNMT: mRNA cap guanine-N(7) methyltransferase (RNMT, Homo sapiens, UniProt O43148)
DHFR: Dihydrofolate reductase (DHFR, Homo sapiens, UniProt P00374)
HTR2B: 5-hydroxytryptamine receptor 2B (HTR2B, Homo sapiens, UniProt P41595)

CC(=O)N(CC#Cc1cccc(C(N)=O)c1)C[C@H]1C[C@@H](n2ccc3c(Cl)ncnc32)[C@H](O)[C@@H]1O — pKd (RNMT; binding, MST): < 3.52
Cc1ccc(NC(=S)NN=Cc2ccc(N3CCCCC3)cc2)cc1 — pIC50 (DHFR; enzyme activity, inhibitor): 4.55
N#C[C@@]12C[C@@H]1[C@@H](n1cnc3c(NC4CCCC4)nc(I)nc31)[C@H](O)[C@@H]2O — pKi (HTR2B; ligand displacement, radioligand): 8.37
Cc1ccc(F)c(O)c1CN1CCN(C2CCCC2O)CC1 (stereo not shown) — pIC50 (HTR2B; calcium signal, antagonist): 6.87
NC(=O)c1cccc(C#CCN(CC[C@H](N)C(=O)O)C[C@H]2O[C@@H](n3cnc4c(N)ncnc43)[C@H](O)[C@@H]2O)c1 — pKd (RNMT; binding, MST): 4.45
O=C(O)C1=CC(=C(c2ccc(O)c(C(=O)O)c2)c2ccc(O)c(C(=O)O)c2)C=CC1=O — pKd (Guanine nucleotide-binding protein G(i) subunit alpha-3 (GNAI3, Homo sapiens, UniProt P08754); binding, BLI): ~5.80
COc1cccc(NC(=S)NN=Cc2ccc(N3CCCCC3)cc2)c1 — pIC50 (DHFR; enzyme activity, inhibitor): 4.65
CCc1oc2c([C@H](CO)N(CC)CC)cccc2c1C — pEC50 (Lysophosphatidic acid receptor 1 (LPAR1, Homo sapiens, UniProt Q92633); G protein activation, agonist): 8.92
O=C(c1cc(C2CCNC2)[nH]n1)N1CCC(c2cccc(Cl)c2)C1 (stereo not shown) — pIC50 (HTR2B; calcium signal, antagonist): 4.78
N#C[C@@]12C[C@@H]1[C@@H](n1cnc3c(N[C@@H](C4CCC4)C4CC4)nc(I)nc31)[C@H](O)[C@@H]2O — Kb (5-hydroxytryptamine receptor 2C (HTR2C, Homo sapiens, UniProt P28335); calcium signal, antagonist): 3.39 nM
